In ChEMBL document CHEMBL1145165, “Syntheses and biological activities of disaccharide daunorubicins” (J Med Chem, 2005):
pIC50: −log10 of the molar value. Structures can show the parent of a compound that is named as a salt.

Experiments:
K562 = assay: Cytotoxicity against K562 leukemia cell line done for 72 hr at 37 degree C with compound in MTS assay; format: functional, cell-based, Homo sapiens
Summary of the method: (§1)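 Cells (2000–10000) seeded in RPMI-1640 for 24 h, then exponentially growing cells exposed to a range of concentrations (0.001–5 μM) for 72 h at 37 °C, 5% CO2. MTS (2 mg/mL) mixed with PMS (25 μM) added directly; after 3 h at 37 °C formazan absorbance read at 490 nm. IC50 taken from dose-response curves of percent growth versus untreated control.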

SW-620 = assay: Cytotoxicity against SW620 colon cancer cell line done for 72 h at 37 degree C with compound in MTS assay; format: functional, cell-based, Homo sapiens; summary of the method: as §1

Work on COc1cccc2c1C(=O)c1c(O)c3c(c(O)c1C2=O)C[C@@](O)(C(C)=O)C[C@@H]3OC1CC(N)C(OC2CC(C)(OC)C(O)C(C)O2)C(C)O1 (stereo partly drawn) yielded a pIC50 (K562; Homo sapiens, K562, 72 h) of 7.68 and a pIC50 (SW-620; Homo sapiens, SW-620, 72 h) of 7.94.

Work on COc1cccc2c1C(=O)c1c(O)c3c(c(O)c1C2=O)C[C@@](O)(C(C)=O)C[C@@H]3OC1CC(N)C(OC2CC(O)C(O)C(CO)O2)C(C)O1 (stereo partly drawn) yielded a pIC50 (K562; Homo sapiens, K562, 72 h) of 5.86 and a pIC50 (SW-620; Homo sapiens, SW-620, 72 h) of under 6.00.

For COc1cccc2c1C(=O)c1c(O)c3c(c(O)c1C2=O)C[C@@](O)(C(C)=O)C[C@@H]3OC1CC(N)C(OC2OC(C)C(O)C(O)C2O)C(C)O1 (stereo partly drawn), the pIC50 (K562; Homo sapiens, K562, 72 h) was under 5.40 and the pIC50 (SW-620; Homo sapiens, SW-620, 72 h) was under 6.00.

COc1cccc2c1C(=O)c1c(O)c3c(c(O)c1C2=O)C[C@@](O)(C(C)=O)C[C@@H]3OC1CC(N)C(OC2CC(N=[N+]=[N-])C(O)C(C)O2)C(C)O1 (stereo partly drawn) was tested, and the pIC50 (K562; Homo sapiens, K562, 72 h) was 7.50 and the pIC50 (SW-620; Homo sapiens, SW-620, 72 h) was 7.22.

Compound COc1cccc2c1C(=O)c1c(O)c3c(c(O)c1C2=O)C[C@@](O)(C(C)=O)C[C@@H]3OC1CC(N)C(OC2CC(OC)C(O)C(C)O2)C(C)O1 (stereo in doubt; 1) has a pIC50 (K562; Homo sapiens, K562, 72 h) of 7.40 and a pIC50 (SW-620; sw-620) of 7.74.

COc1cccc2c1C(=O)c1c(O)c3c(c(O)c1C2=O)C[C@@](O)(C(C)=O)C[C@@H]3OC1CC(N)C(OC2CC(OC)C(O)C(C)O2)C(C)O1 (stereo in doubt; 2) was tested, and the pIC50 (K562; k562) was 7.34 and the pIC50 (SW-620; sw-620) was 7.41.

COc1cccc2c1C(=O)c1c(O)c3c(c(O)c1C2=O)C[C@@](O)(C(C)=O)C[C@@H]3OC1CC(N)C(OC2CC(C)(O)C(O)C(C)O2)C(C)O1 (stereo in doubt; 3) gave a pIC50 (K562; k562) of 7.35 and a pIC50 (SW-620; sw-620) of 7.66.

Work on COc1cccc2c1C(=O)c1c(O)c3c(c(O)c1C2=O)C[C@@](O)(C(C)=O)C[C@@H]3OC1CC(N)C(OC2CC(C)(O)C(O)C(C)O2)C(C)O1 (stereo in doubt; 4) yielded a pIC50 (K562; k562) of 5.82 and a pIC50 (SW-620; sw-620) of under 6.00.

For COc1cccc2c1C(=O)c1c(O)c3c(c(O)c1C2=O)C[C@@](O)(C(C)=O)C[C@@H]3O[C@H]1C[C@H](N)[C@H](O)[C@H](C)O1 [DAUNORUBICIN HYDROCHLORIDE], the pIC50 (K562; Homo sapiens, K562, 72 h) was 7.81 and the pIC50 (SW-620; Homo sapiens, SW-620, 72 h) was 8.07.
